Here are results for seven molecules from PubChem BioAssay.

One may read the inhibition as the change of the read-out against control, counted positive when it falls.

The structures appear in SMILES notation. Calls of active or inactive are those of the source.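 The calls were made as follows, unless noted: active = inhibition above 20% together with a positive visual image hit; inconclusive = visual image hit but inhibition not above 20%; inactive = no visual image hit.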

A short description of experiment [1]: inhibitors of TNFa-induced NFkB p65 translocation, primary screen, imaging, HUVEC, MLSMR starter and 10KST1 sets (AID 438).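 Also: compound added about 3h40 before a 20 min TNFalpha stimulation.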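 As to inhibition: signal is the nuclear over cytoplasmic p65 intensity ratio per well.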 The settings on record: HUVEC TNFa-induced p65 nuclear translocation; cell count: measured here: nuclei count (cytotoxicity indicator), at 2.08 µM; inhibition: at 2 µM, stronger effect = higher value, 0% TNFa-plus-vehicle, 100% no-TNFa wells.
Experiment [2] in a line: endothelial E-selectin expression blockers – imaging, HUVEC, immunofluorescence, MLSMR starter and 10KST1 sets, primary screen (AID 487;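 active = visually confirmed hit in the image check and inhibition above 20%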;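 as to inhibition: signal is fraction of cell area covered by stained E-selectin grains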;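 as to nuclei count: 100% = median nuclei count of all wells on the same plate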). To be noted: HUVEC TNFalpha-induced E-selectin immunofluorescence imaging, at 2 µM; inhibition: stronger effect = higher value; nuclei count: measured here: cell number, toxicity.
Experiment [3] is described as follows: Primary imaging screen for DUSP6 inhibitors that restore phospho-Erk in transfected HeLa cells, chemical complementation (AID 609;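 active = compounds giving at least 50% inhibition in the cell-based MKP-3 phosphatase rescue imaging test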;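 as to inhibition: phospho-Erk level distribution per well compared with pooled transfected vehicle control wells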). To be noted: HeLa MKP-3 transfected, phospho-Erk imaging KS statistic, at 10 µM, cells stimulated with TPA for 15 min.
In experiment [4] the target is Dual specificity protein phosphatase 6 (Homo sapiens) (UniProt Q16828). The description is as above. The settings on record: HeLa MKP-3 transfected, phospho-Erk imaging KS statistic; at 10 µM; stronger effect = higher value; cells stimulated with TPA for 15 min.
In experiment [5] the target is Voltage-gated potassium channel subunit beta-2 (Rattus norvegicus) (UniProt P62483). The experiment can be described thus: inhibitors of rat Kvbeta2 reductase activity – biochemical, NADPH fluorescence, primary screen (AID 622;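 active = fluorescence slope higher than the sample average by over 3 SD, cut at about -0.22 in these data, passing the limit was not always enough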;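 also: slope of raw intensity against log time taken from 70 to 1610 s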). The settings on record: recombinant KvBeta, 4-cyanobenzaldehyde reduction, at 10 µM, stronger effect = higher value.
Experiment [6] shares this target. The experiment can be described thus: enhancers of rat Kvbeta2 NADPH turnover – biochemical, NADPH fluorescence, primary screen (AID 623;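 active = NADPH fluorescence slope more negative than the mean of all samples by about 3 SD, 99.7% confidence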;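 also: fluorescence intensity change per second fitted from 20 to 320 s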). To be noted: Recombinant KvBeta, NADPH fluorescence decrease slope, 10 min; at 10 µM; stronger effect = lower value.
For experiment [7], the target named is Alpha-2C adrenergic receptor (Homo sapiens) (UniProt P18825). As to the kind of experiment: compounds altering alpha2C-coupled GIRK flux – cell-based, HEK293 alpha2C/GIRK1/2, thallium flux, primary screen (AID 624;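 active = fluorescence slope after compound addition differing from the mean of all screened samples at 99.7% confidence, in either direction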;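 also: slope of fluorescence ratio to pre-addition baseline per second over 15 to 24 s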). The settings on record: thallium flux BTC fluorescence, at 10 µM, actives lie on both sides.
The nature of experiment [8]: inhibitors of larval lipid processing in zebrafish, primary screen, whole organism, PED6 fluorescence, gall bladder and intestine (AID 686;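 active = a full or partial loss of lipid-probe fluorescence in the fish gall bladder, intestine or both, judged by eye; inactive = no fluorescence loss, or compound toxic to the fish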;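 also: larvae 5 to 7 days old with five fish per well; signal comes from phospholipase A2 cleavage of quenched PED6 carried via bile; overnight exposure to compound and PED6 before scoring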). The settings on record: Zebrafish larvae PED6 lipid processing, fluorescence scoring; screened at 20 µM (by protocol). The procedure, abridged:
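system = live zebrafish larvae aged 5-7 days, whole organism | probe or stimulus = ingested quenched lipid PED6 at 100 nM | doses = 20 µM single dose | timing = overnight exposure | detection = fluorescence microscopy with visual scoring of gall bladder and intestine | read-out = visual per-well fluorescence inhibition score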

The nature of experiment [9]: loss of swimming-algae plug formation – whole organism, Chlamydomonas reinhardtii, WT vs cilia-less mutant, absorbance, 96-well, primary screen (AID 463189;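 active = inhibition at or above 50% relative to wild type and mutant plate controls; inactive = inhibition below 50%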;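 also: 0% = wild type cc124 cells in DMSO and 100% = ciliumless bld1 mutant cells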). To be noted: Chlamydomonas reinhardtii gravitaxis, OD600 absorbance, 2 days; at 10 µM; stronger effect = higher value.
[10] abbreviates: measured here: cell density z-score.
[11] abbreviates: measured here: nuclear c-Myc green intensity z-score.
[12] abbreviates: measured here: nuclear pErk red intensity z-score, stronger effect = higher value.

Chain of Alpha-2C adrenergic receptor (Homo sapiens) (P18825 whole entry, looked up): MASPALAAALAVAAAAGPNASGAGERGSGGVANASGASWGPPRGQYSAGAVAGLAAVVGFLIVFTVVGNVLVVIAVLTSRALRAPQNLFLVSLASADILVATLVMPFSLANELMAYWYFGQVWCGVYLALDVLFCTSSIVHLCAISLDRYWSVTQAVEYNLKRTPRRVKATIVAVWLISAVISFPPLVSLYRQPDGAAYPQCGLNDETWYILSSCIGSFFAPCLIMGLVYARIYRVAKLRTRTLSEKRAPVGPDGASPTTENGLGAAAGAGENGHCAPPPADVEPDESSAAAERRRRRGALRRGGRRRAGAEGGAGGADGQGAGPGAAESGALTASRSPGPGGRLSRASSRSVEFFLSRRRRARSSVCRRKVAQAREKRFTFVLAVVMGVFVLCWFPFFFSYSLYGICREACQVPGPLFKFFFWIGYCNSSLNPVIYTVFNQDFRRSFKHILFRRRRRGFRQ
Chain of Voltage-gated potassium channel subunit beta-2 (Rattus norvegicus) (P62483 whole entry, looked up): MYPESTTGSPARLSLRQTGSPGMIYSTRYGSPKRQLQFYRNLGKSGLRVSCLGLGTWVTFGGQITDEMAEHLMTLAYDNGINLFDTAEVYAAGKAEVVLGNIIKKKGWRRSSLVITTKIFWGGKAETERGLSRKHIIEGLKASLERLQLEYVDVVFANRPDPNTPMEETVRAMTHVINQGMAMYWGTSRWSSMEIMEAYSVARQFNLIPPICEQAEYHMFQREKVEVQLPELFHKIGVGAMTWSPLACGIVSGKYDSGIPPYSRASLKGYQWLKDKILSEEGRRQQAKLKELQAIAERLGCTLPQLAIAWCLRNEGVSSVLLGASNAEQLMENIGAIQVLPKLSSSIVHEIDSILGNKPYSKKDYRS
Chain of Dual specificity protein phosphatase 6 (Homo sapiens) (Q16828 whole entry, looked up): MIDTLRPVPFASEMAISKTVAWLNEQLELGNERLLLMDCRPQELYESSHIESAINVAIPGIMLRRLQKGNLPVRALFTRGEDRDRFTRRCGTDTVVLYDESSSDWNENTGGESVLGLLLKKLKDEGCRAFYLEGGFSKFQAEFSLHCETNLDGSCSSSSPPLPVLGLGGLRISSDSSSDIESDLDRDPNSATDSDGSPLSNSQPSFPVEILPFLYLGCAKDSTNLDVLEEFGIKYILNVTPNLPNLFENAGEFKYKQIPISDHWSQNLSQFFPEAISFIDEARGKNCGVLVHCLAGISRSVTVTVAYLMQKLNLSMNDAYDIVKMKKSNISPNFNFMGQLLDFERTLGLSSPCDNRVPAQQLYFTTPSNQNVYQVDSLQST

`CC1CN(c2oc(-c3ccccc3Cl)nc2C#N)CC(C)O1` (stereo unspecified): the cell count in experiment [1] amounted to 355. Also, the inhibition in experiment [1] is -5.2% (inactive); in experiment [2] it was -154% (inactive); in experiment [4] it was -0.159% (inactive); in [9], -9.38% (inactive). The molecule also came in with a nuclei count in [2] of 83.5%. In addition, the z-score is -0.0257 in [3] (setting [10]), -0.411 in [3] (setting [11]) and -1.37 in [3] (setting [12]). Further, the fluorescence slope in experiment [5] is -0.433 (inactive). In experiment [6], the NADPH fluorescence slope is -9.2e-06 (inactive). The slope in [7] is 0.00575 (inactive). Besides, in experiment [8], the molecule was called inactive.
As to `O=c1[nH]c(CN2CCCCC2)nc2c1C1(CCCCC1)Cc1ccccc1-2`, in experiment [1], the cell count turned out to be 374. For the same molecule, the inhibition in experiment [1] was -4.7% (inactive); in experiment [2], -4.9% (inactive); in experiment [4] it was -4.7% (inactive); in experiment [9], -10.4% (inactive). For the same molecule, the nuclei count in experiment [2] was 104%. The z-score is 0.315 in experiment [3] (setting [10]), 0.221 in [3] (setting [11]) and -1.87 in experiment [3] (setting [12]). Besides, the fluorescence slope in experiment [5] is -0.395 (inactive). Moreover, the NADPH fluorescence slope in experiment [6] was 2.4e-05 (inactive). For the same molecule, the slope in experiment [7] was 0.0066 (inactive). Further, the outcome in [8] was inactive.
`OC1(c2cccc(C(F)(F)F)c2)CCN(c2ncnc3c2[nH]c2ccccc23)CC1`: the cell count in experiment [1] is 447. The inhibition is -2.9% (inactive) in [1], -95% (inactive) in [2], 34.7% (inactive) in experiment [4] and 19.3% (inactive) in [9]. In addition, in experiment [2], the nuclei count worked out at 165%. Besides, the results for the z-score in [3] (setting [10]), in [3] (setting [11]) and in experiment [3] (setting [12]) were -0.506, 1.11 and -2.96, respectively. For the same molecule, the fluorescence slope in experiment [5] is -0.454 (inactive). Besides, in [6], the NADPH fluorescence slope was -5.6e-05 (inactive). Besides, in experiment [7], the slope was 0.0037 (inactive). The molecule was called inactive in experiment [8].
Take `CCC1(C)Cc2c(sc3nc4n(c(=O)c23)CCS4)CO1` (stereo unspecified): the cell count in experiment [1] amounted to 596. Besides, the inhibition in experiment [1] was -14.8% (inactive); in experiment [2] it was -109% (inactive); in experiment [4], -6.86% (inactive); in experiment [9] it was 5.08% (inactive). The molecule further registered a nuclei count in experiment [2] of 182%. The z-score in experiment [3] (setting [10]) was -1.93; in [3] (setting [11]) it was -0.473; in [3] (setting [12]) it was 1.15. Also, the fluorescence slope in experiment [5] is -0.336 (inactive). For the same molecule, the NADPH fluorescence slope in experiment [6] is -1e-05 (inactive). For the same molecule, in [7], the slope is 0.00519 (inactive). Also, the result in [8] was inactive.
`COCCOC(=O)C1=C(C)OC(N)=C(C#N)C1c1ccco1` (stereo unspecified): the cell count in [1] is 364. Further, the inhibition in experiment [1] was -7.8% (inactive); in [2] it was -269% (inactive); in [4], -13.5% (inactive); in [9], 20.2% (inactive). The molecule further came in with a nuclei count in [2] of 165%. Besides, the z-score in [3] (setting [10]) was -0.623; in experiment [3] (setting [11]), -0.763; in experiment [3] (setting [12]) it was 1.29. For the same molecule, the fluorescence slope in [5] is -0.406 (inactive). Moreover, the NADPH fluorescence slope in experiment [6] is -4.7e-05 (inactive). For the same molecule, the slope in experiment [7] was 0.00481 (inactive). The outcome in experiment [8] was inactive.
As for `Nc1nonc1-c1noc(N2CCOCC2)n1`, the cell count in experiment [1] was 306. Moreover, the inhibition in experiment [1] is -10.9% (inactive); in experiment [2] it was -42.1% (inactive); in experiment [4], -12.3% (inactive); in [9] it was 17.1% (inactive). The molecule further showed a nuclei count in experiment [2] of 106%. The results for the z-score in [3] (setting [10]), in [3] (setting [11]) and in experiment [3] (setting [12]) were 0.592, 0.125 and 0.227, respectively. In addition, the fluorescence slope in experiment [5] was -0.281 (inactive). Moreover, the NADPH fluorescence slope in experiment [6] was 1e-05 (inactive). Also, in [7], the slope was 0.00528 (inactive). The molecule was called inactive in [8].
In the case of `COc1ccc(OC)c(C2C(C(=O)c3ccco3)=C(O)C(=O)N2CCCN2CCOCC2)c1` (stereo unspecified), the cell count in [1] amounted to 546. For the same molecule, the inhibition was -4.5% (inactive) in experiment [1], -85% (inactive) in experiment [2], -0.674% (inactive) in experiment [4] and 2.93% (inactive) in experiment [9]. For the same molecule, the nuclei count in [2] is 159%. The values for the z-score in experiment [3] (setting [10]), in experiment [3] (setting [11]) and in experiment [3] (setting [12]) were -1.04, 0.589 and -0.634, respectively. Moreover, the fluorescence slope in experiment [5] is -0.495 (inactive). In [6], the NADPH fluorescence slope is -3.6e-05 (inactive). Further, the slope in experiment [7] was 0.0072 (inactive). For the same molecule, in experiment [8], the result was inactive.
